Assays:
[1] = Inhibition of PDE-4 in human PBMC assessed as LPS-induced TNFalpha production incubated for 15 mins followed by LPS stimulation and measured after 18 hrs by ELISA relative to control
Outline: (§1)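 PBMC isolated from healthy volunteers' blood in cell preparation tubes, suspended in RPMI; 0.5 million cells/well pre-incubated with compound 15 min at 37 °C, then stimulated with E. coli LPS (B4) 1 µg/mL for 18 h at 37 °C, 5% CO2; medium TNF-α measured by ELISA.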

[2] = target: T1, 3',5'-cyclic-AMP phosphodiesterase 4B (Homo sapiens, UniProt Q07343); test: Inhibition of human PDE4B using [3H]cAMP as substrate at 100 nM incubated for 5 mins followed by substrate addition and measured after 10 mins by scintillation proximity assay relative to control; settings: time 15.0 min
T1 sequence (Q07343 whole entry): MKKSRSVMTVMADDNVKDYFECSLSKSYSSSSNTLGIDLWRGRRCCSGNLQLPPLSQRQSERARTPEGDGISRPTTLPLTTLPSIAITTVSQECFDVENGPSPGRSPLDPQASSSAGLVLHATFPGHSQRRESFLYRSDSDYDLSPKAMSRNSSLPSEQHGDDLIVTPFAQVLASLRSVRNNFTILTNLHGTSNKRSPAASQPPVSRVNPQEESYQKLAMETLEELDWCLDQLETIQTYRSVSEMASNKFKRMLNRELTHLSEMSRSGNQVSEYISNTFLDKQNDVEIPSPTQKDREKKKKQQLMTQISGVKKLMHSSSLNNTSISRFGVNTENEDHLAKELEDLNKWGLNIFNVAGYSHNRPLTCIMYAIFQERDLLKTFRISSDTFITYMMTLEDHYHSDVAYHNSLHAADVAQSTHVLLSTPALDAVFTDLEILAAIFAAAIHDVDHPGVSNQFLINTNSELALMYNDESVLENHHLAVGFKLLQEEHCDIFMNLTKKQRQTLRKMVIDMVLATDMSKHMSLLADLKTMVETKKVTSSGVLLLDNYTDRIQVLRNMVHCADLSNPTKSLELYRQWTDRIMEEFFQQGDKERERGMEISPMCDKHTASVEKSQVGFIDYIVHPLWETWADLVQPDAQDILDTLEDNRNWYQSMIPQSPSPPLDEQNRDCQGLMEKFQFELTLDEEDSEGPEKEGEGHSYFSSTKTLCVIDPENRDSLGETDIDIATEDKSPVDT
Outline: (§2)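 Purified human PDE-4B2 in 50 mM Tris pH 7.4, 8.3 mM Mg2+, 1% DMSO final, enzyme converting 10–20% of substrate; 5 min pre-incubation at 37 °C, then 0.5 µM cAMP with ~50,000 cpm [3H]-cAMP for 10 min; stopped with yttrium silicate SPA beads containing 18 mM ZnSO4, read after >30 min settling. Background = no enzyme; IC50 from 8–10-point 4-parameter fit.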

[3] = target: T1, 3',5'-cyclic-AMP phosphodiesterase 4B; test: Inhibition of human PDE4B using [3H]cAMP as substrate incubated for 5 mins followed by substrate addition and measured after 10 mins by scintillation proximity assay; outline: as §2
[4] = system: PBMC; test: Inhibition of PDE-4 in human PBMC assessed as LPS-induced TNFalpha production at 1000 nM incubated for 15 mins followed by LPS stimulation and measured after 18 hrs by ELISA relative to control; settings: time 1095.0 min; outline: as §1
[5] = system: PBMC; test: Inhibition of PDE-4 in human PBMC assessed as LPS-induced TNFalpha production at 100 nM incubated for 15 mins followed by LPS stimulation and measured after 18 hrs by ELISA relative to control; settings: time 1095.0 min; outline: as §1
[6] = system: Rattus norvegicus; test: Antiinflammatory activity in Sprague-Dawley rat model of LPS-induced COPD and asthma assessed as reduction in neutrophil influx in BALF at 10 mg/kg, po administered 30 mins before LPS stimulation and measured after 6 hrs relative to control; type: functional; settings: time 6.5 hrs
[7] = target: T1, 3',5'-cyclic-AMP phosphodiesterase 4B; test: Inhibition of human PDE4B using [3H]CAMP as substrate at 1000 nM incubated for 5 mins followed by substrate addition and measured after 10 mins by scintillation proximity assay relative to control; settings: time 15.0 min; outline: as §2
[8] = system: Rattus norvegicus; test: Antiinflammatory activity in Sprague-Dawley rat model of LPS-induced COPD and asthma assessed as reduction in neutrophil influx in BALF at 5 mg/kg, po administered 30 mins before LPS stimulation and measured after 6 hrs relative to control; type: functional; settings: time 6.5 hrs
[9] = system: Mus musculus; test: Antiinflammatory activity in Swiss albino mouse model of LPS-induced sepsis assessed as reduction in TNFalpha production at 10 mg/kg, po administered 30 mins before LPS stimulation and measured after 90 min by ELISA relative to control; type: functional; settings: 2 h, time 120 min
Outline: (§3)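 Female Swiss albino mice fasted 20 h with water, dosed orally in 0.5% Tween 80/0.25% CMC sodium; vehicle-only controls. 500 µg E. coli LPS (B4) in PBS i.p. 30 min later; retro-orbital bleed 90 min post-LPS, blood held overnight at 4 °C, serum TNF-α by mouse ELISA; % inhibition.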

[10] = system: Mus musculus; test: Antiinflammatory activity in Swiss albino mouse model of LPS-induced sepsis assessed as reduction in TNFalpha production at 1 mg/kg, po administered 30 mins before LPS stimulation and measured after 90 min by ELISA relative to control; type: functional; settings: 2 h, time 120 min; outline: as §3
[11] = system: Mus musculus; test: Antiinflammatory activity in Swiss albino mouse model of LPS-induced sepsis assessed as reduction in TNFalpha production at 3 mg/kg, po administered 30 mins before LPS stimulation and measured after 90 min by ELISA relative to control; type: functional; settings: 2 h, time 120 min; outline: as §3
[12] = system: Rattus norvegicus; test: Antiinflammatory activity in Sprague-Dawley rat model of LPS-induced COPD and asthma assessed as reduction in total cell count in BALF at 10 mg/kg, po administered 30 mins before LPS stimulation and measured after 6 hrs relative to control; type: functional; settings: time 6.5 hrs

Row | Compound | inhibition [2] | inhibition [4] | inhibition [5] | inhibition [7] | also measured
1 | CCOc1cc([C@@H](CS(C)(=O)=O)N2C(=O)c3cccc(NC(C)=O)c3C2=O)ccc1OC |  |  |  |  | IC50 [1]: 77 nM
2 | CS(=O)(=O)Nc1ccc2oc3c(OC(F)F)ccc(-c4nc(C(=O)NC5CCC(O)CC5)cs4)c3c2c1 (configuration not stated) | 67% | 97.8% | 78.6% |  | IC50 [3]: 31.4 nM; IC50 [1]: 18.4 nM
3 | Cc1sc(-c2ccc(OC(F)F)c3oc4ccc(NS(C)(=O)=O)cc4c23)nc1C(=O)NC1CCC(O)CC1 (configuration not stated) | 67.6% | 92.8% | 61.8% |  | IC50 [3]: 24.7 nM; IC50 [1]: 54.4 nM; inhibition in vivo at 10 mg/kg [6]: 19.3%
4 | COc1ccc(-c2nc(C(N)=O)cs2)c2c1oc1ccccc12 | 15.4% | 69.8% | 35.5% | 43.8% | IC50 [1]: 386 nM
5 | COc1ccc(-c2nc(CC(=O)Nc3c(Cl)cncc3Cl)cs2)c2c1oc1ccccc12 | 32.7% |  |  | 87.8% | 
6 | COc1ccc(-c2nc(C(=O)Nc3ccccc3)cs2)c2c1oc1ccccc12 | 2.4% |  |  | 7.4% | 
7 | COc1ccc(-c2nc(C(=O)N3CCN(c4ncccn4)CC3)cs2)c2c1oc1ccccc12 | 25.8% |  |  | 59.3% | 
8 | COc1ccc(-c2nc(C(=O)NC3CCC(O)CC3)c(C)s2)c2c1oc1ccccc12 (configuration not stated) | 62.6% | 103% | 82.7% |  | IC50 [3]: 43.8 nM; IC50 [1]: 27.7 nM
9 | COc1ccc(-c2nc(C(=O)NN3CCOCC3)cs2)c2c1oc1ccccc12 | 39.6% | 22% |  |  | 
10 | O=C(Nc1c(Cl)cncc1Cl)c1csc(-c2ccc(OC(F)F)c3oc4ccccc4c23)n1 | 42.3% | 28.3% | 14.5% | 88.6% | IC50 [3]: 127 nM; IC50 [1]: 2210 nM
11 | COc1ccc(-c2nc(C(=O)NC3CCCC3)c(C)s2)c2c1oc1ccccc12 | 1.6% | 39.1% | 21.9% |  | 
12 | CC(=O)Nc1ccc2oc3c(OC(F)F)ccc(-c4nc(C(=O)NC5CCC(O)CC5)cs4)c3c2c1 (configuration not stated) | 69% | 91.9% | 83.4% |  | IC50 [3]: 40.4 nM; IC50 [1]: 39.6 nM; inhibition in vivo at 10 mg/kg [6]: 51.2%; inhibition in vivo at 5 mg/kg [8]: 35.7%
13 | COc1ccc(-c2nc(C(=O)Nc3ccc(Cl)cc3)cs2)c2c1oc1ccccc12 | 1.2% | 15.8% | 2.98% | 5.2% | 
14 | CS(=O)(=O)Nc1ccc2oc3c(OC(F)F)ccc(-c4nc(C(=O)Nc5c(Cl)cncc5Cl)cs4)c3c2c1 | 43.4% |  | 25.1% |  | 
15 | CS(=O)(=O)Nc1ccc2oc3c(OC(F)F)ccc(C(=O)Nc4c(Cl)cncc4Cl)c3c2c1 [OGLEMILAST] |  |  |  |  | inhibition in vivo at 10 mg/kg [9]: 72.5%; inhibition in vivo at 1 mg/kg [10]: 53.9%
16 | COc1ccc(-c2nc(C(=O)Nc3c(Cl)cncc3Cl)c(C)s2)c2c1oc1ccccc12 | 11.1% | 9.9% | 0.9% |  | 
17 | O=C(NCC(F)(F)F)c1csc(-c2ccc(OC(F)F)c3oc4ccccc4c23)n1 |  | 31.9% | 26.7% |  | 
18 | O=C(c1csc(-c2ccc(OC(F)F)c3oc4ccc(C(F)(F)F)cc4c23)n1)N1CCC(O)CC1 | 27.4% |  | 14% |  | 

Row | Compound | inhibition [2] | inhibition [4] | inhibition [5] | inhibition [7] | also measured
19 | O=C(O)c1csc(-c2ccc(OC(F)F)c3oc4ccc(C(F)(F)F)cc4c23)n1 | 59.3% |  | 4.2% |  | 
20 | COc1ccc(-c2nc(-c3ccc(C#N)cc3)cs2)c2c1oc1ccccc12 | 5.2% |  |  | 15.8% | 
21 | COc1ccc(-c2csc(-c3ccc(OC)c4oc5ccccc5c34)n2)cc1 | 19.4% |  |  | 41.5% | 
22 | CCOC(=O)c1cccc(-c2csc(-c3ccc(OC)c4oc5ccccc5c34)n2)n1 | 5.8% |  |  | 15.6% | 
23 | COc1ccc(-c2nc(C(=O)Nc3c(Cl)cncc3Cl)cs2)c2c1oc1ccccc12 | 70.3% | 34.2% |  | 92% | IC50 [3]: 48.4 nM; IC50 [1]: 1750 nM; inhibition in vivo at 10 mg/kg [9]: 37.8%
24 | O=C(NC1CCC(O)CC1)c1csc(-c2ccc(OC(F)F)c3oc4ccc(C(F)(F)F)cc4c23)n1 (configuration not stated) | 51.5% |  | 17.2% |  | 
25 | COc1ccc(-c2nc(C(=O)O)cs2)c2c1oc1ccccc12 | 36% |  |  | 80.4% | 
26 | CONC(=O)c1nc(-c2ccc(OC(F)F)c3oc4ccc(NS(C)(=O)=O)cc4c23)sc1C | 81.2% |  | 35.4% |  | 
27 | COc1ccc(-c2nc(C(=O)N3CCN(c4ccccn4)CC3)cs2)c2c1oc1ccccc12 | 21.9% |  |  | 52.9% | 
28 | O=C(Nc1c(Cl)cncc1Cl)c1ccc(OC(F)F)c(OCC2CC2)c1 [ROFLUMILAST] |  |  |  |  | IC50 [1]: 4.3 nM; inhibition in vivo at 10 mg/kg [6]: 73.2%; inhibition in vivo at 3 mg/kg [11]: 59.2%; inhibition in vivo at 10 mg/kg [12]: 73.2%
29 | CONC(=O)c1csc(-c2ccc(OC(F)F)c3oc4ccccc4c23)n1 | 35.7% |  | 8.5% |  | inhibition in vivo at 10 mg/kg [9]: 40.7%
30 | COc1ccc(-c2nc(CCC(=O)Nc3c(Cl)cncc3Cl)cs2)c2c1oc1ccccc12 | 8.9% |  |  | 38.5% | 
31 | CCOC(=O)c1csc(-c2ccc(OC)c3oc4ccccc4c23)n1 | 17.6% |  |  | 24.4% | 
32 | CCNC(=O)c1nc(-c2ccc(OC)c3oc4ccccc4c23)sc1C | 24.6% | 23.8% | 9.9% |  | 
33 | Cc1sc(-c2ccc(OC(F)F)c3oc4ccc(NS(C)(=O)=O)cc4c23)nc1C(=O)O | 62.6% |  |  |  | 
34 | CC(=O)Nc1ccc2oc3c(OC(F)F)ccc(-c4nc(C(=O)O)cs4)c3c2c1 | 56.5% |  | 15.5% |  | 
35 | COc1ccc(-c2nc(-c3cccc(C(=O)O)n3)cs2)c2c1oc1ccccc12 | 18.2% |  |  | 26.4% | 
36 | COc1ccc(-c2nc(C(=O)NC3CCC(O)CC3)cs2)c2c1oc1ccccc12 (configuration not stated) | 71.8% |  | 63.2% |  | IC50 [3]: 49.5 nM; IC50 [1]: 37.7 nM; inhibition in vivo at 10 mg/kg [9]: 46.7%
